ChEMBL document CHEMBL1811772, “Identification of ostruthin from Peucedanum ostruthium rhizomes as an inhibitor of vascular smooth muscle cell proliferation” (J Nat Prod, 2011)
Calls of active or inactive are those of the source. The calls are words filed in the database; no cut-off is given here.

What was measured:
[1] = tested on: VSMC; assay: Antiproliferative activity against serum-stimulated primary rat aortic VSMC at 30 uM after 30 mins by resazurin conversion assay; assay type: functional, tissue-based; details: Aorta
Summary of the method: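 Primary rat aortic VSMC were serum-starved 24 h, pretreated 30 min with 30 μM sample or 0.1% DMSO vehicle, and stimulated 48 h with 10% calf serum. Resazurin (10 μg/mL, 2 h) conversion was read as fluorescence at ex 535/em 580 nm and expressed as fold over unstimulated vehicle cells. Mean ± SD, n = 3, ANOVA/Tukey.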

[2] = tested on: A10; assay: Antiproliferative activity against rat A10; assay type: functional, cell-based
[3] = Cytotoxicity against primary rat aortic VSMC as cell viability at 30 uM by trypan blue exclusion assay (reference value: 98+/-2%); assay type: cell-based; details: primary rat aortic vascular smooth muscle cells (VSMC), read-out: Activity
[4] = Antiproliferative activity against serum-stimulated primary rat aortic VSMC after 30 mins by resazurin conversion assay; assay type: functional, tissue-based; details: Aorta
Summary of the method: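 Sprague–Dawley rat thoracic aorta VSMC were seeded at 1 × 10^4 cells/well, serum-starved 24 h, pretreated 30 min with sample or vehicle (final DMSO 0.1%), then stimulated 48 h with 10% calf serum. They were then washed and given 10 μg/mL resazurin for 2 h, with fluorescence read at ex 535/em 580 nm. Signals were normalized to unstimulated vehicle cells. IC50 was obtained by nonlinear regression; mean ± SD from ≥3 independent experiments.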

[5] = Antiproliferative activity in primary rat aortic VSMC assessed as inhibition of serum-induced DNA synthesis pretreated 30 mins prior serum addition measured after 20 hrs by BrdU incorporation assay; details: Aorta

Compound | Activity [1] | further results
C/C=C(/C)C(=O)O[C@H](COc1c2ccoc2cc2oc(=O)ccc12)C(C)(C)O | inactive | 
CC(C)(O)[C@H](O)COc1c2ccoc2cc2oc(=O)ccc12 | inactive | 
CC(C)=CCOc1c2ccoc2cc2oc(=O)ccc12 | inactive | 
CC(C)=CCOc1c2occc2cc2ccc(=O)oc12 | inactive | 
CC1(C)O[C@H]1COc1c2ccoc2cc2oc(=O)ccc12 | inactive | 
COc1ccc2ccc(=O)oc2c1CC=C(C)C [OSTHOLE] | inactive | IC50 [2]: 13.6 µM
CC(C)=CCC/C(C)=C/Cc1cc2ccc(=O)oc2cc1O [OSTRUTHIN] | Active | viability at 30 µM [3]: 92%; IC50 [4]: 11 µM; IC50 [5]: 17 µM
